Measured values from ChEMBL document CHEMBL4765317, “Novel bacterial topoisomerase inhibitors derived from isomannide” (Eur J Med Chem, 2020).
In brackets after ≈: the same amount, converted by molar mass.

What was measured:
[1] = molecular target: Sodium-dependent dopamine transporter (Homo sapiens) (UniProt Q01959); experiment: Inhibition of recombinant human full length Dopamine transporter expressed in CHO-S cells at 100 uM in presence of [125I]-RTI-55 incubated for 180 mins by scintillation counting method relative to control; format: cell-based
Method in brief: (§1)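 Off-target screen against a panel of 44 receptors, enzymes and transporters, run in duplicate at a single 100 µM concentration. Results are given as % inhibition. No concentration-response follow-up was done.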

[2] = molecular target: T1, CYP3A4 (Homo sapiens, UniProt P08684); experiment: Residual activity of human liver microsome CYP3A4 at 3 uM in presence of NADPH incubated for 10 to 30 mins by LC-MS-MS analysis; settings: human liver microsomes
[3] = test system: Staphylococcus aureus; experiment: Potency index, ratio of MIC90 of ciprofloxacin to MIC90 of compound for antibacterial activity against Fluoroquinolone-resistant Staphylococcus aureus assessed as reduction in bacterial growth by CLSI based broth microdilution method; format: functional
[4] = molecular target: T2, Nav1.5 (late current) (Homo sapiens, UniProt Q14524); experiment: Inhibition of recombinant human Nav1.5 late expressed in human HEK293 cells late at 3 uM in presence of ATXII by automated Qpatch clamp assay relative to control; format: ADME, cell-based; settings: HEK293 cells expressing recombinant human Nav1.5
Method in brief: (§2)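 Part of an eight-assay CiPA panel run on a QPatch HT automated patch clamp at 3, 30 and 100 µM, in duplicate. The test compound came from a 30 mM DMSO stock. Data were filtered for seal quality, seal drop and current amplitude, and reported as mean percent inhibition.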

[5] = molecular target: CYP2C9 (Homo sapiens, UniProt P11712); experiment: Inhibition of human liver microsome CYP2C9 at 10 uM in presence of NADPH incubated for 10 to 30 mins by LC-MS-MS analysis; format: ADME; settings: human liver microsomes, time 10-30 min
[6] = test system: Staphylococcus aureus; experiment: Antibacterial activity against cystic fibrosis patient isolate Staphylococcus aureus assessed as reduction in bacterial growth by CLSI based broth microdilution method; format: functional
[7] = molecular target: Sodium-dependent noradrenaline transporter (Homo sapiens) (UniProt P23975); experiment: Inhibition of recombinant human full length Norepinephrine transporter expressed in dog MDCK cells at 100 uM in presence of [125I]-RTI-55 incubated for 180 mins by scintillation counting method relative to control; format: cell-based; settings: CHO-K1; method in brief: as §1
[8] = Permeability across apical to basolateral side in human Caco2 cells at 10 uM by LC-MS/MS analysis; format: ADME, cell-based; settings: Caco-2, read-out: permeability
[9] = Permeability across basolateral to apical side in human Caco2 cells at 10 uM by LC-MS/MS analysis; format: ADME, cell-based; settings: Caco-2, read-out: permeability
[10] = molecular target: T1, CYP3A4; experiment: Inhibition of human liver microsome CYP3A4 at 10 uM in presence of NADPH incubated for 10 to 30 mins by LC-MS-MS analysis; values are per cent of control; settings: human liver microsomes
[11] = Aqueous solubility of compound at 100 uM incubated for 90 mins by LC-MS/MS analysis; format: physicochemical; settings: buffer
Method in brief: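 Kinetic solubility measured in buffered aqueous solution at pH 7.4.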

[12] = test system: Staphylococcus aureus; experiment: Antibacterial activity against Staphylococcus aureus USA300 assessed as reduction in bacterial growth by CLSI based broth microdilution method; format: functional
[13] = molecular target: T1, CYP3A4; experiment: Residual activity of human liver microsome CYP3A4 at 0.1 uM in presence of NADPH incubated for 10 to 30 mins by LC-MS-MS analysis; settings: human liver microsomes
[14] = test system: Streptococcus pneumoniae; experiment: Antibacterial activity against penicillin-resistant Streptococcus pneumoniae LSI-4246 assessed as reduction in bacterial growth by CLSI based broth microdilution method; format: functional
[15] = molecular target: CYP2D6 (Homo sapiens, UniProt P10635); experiment: Inhibition of human liver microsome CYP2D6 at 10 uM in presence of NADPH incubated for 10 to 30 mins by LC-MS-MS analysis; format: ADME; settings: human liver microsomes, time 10-30 min
[16] = molecular target: CYP2B6 (Homo sapiens, UniProt P20813); experiment: Inhibition of human liver microsome CYP2B6 at 10 uM in presence of NADPH incubated for 10 to 30 mins by LC-MS-MS analysis; format: ADME; settings: human liver microsomes, time 10-30 min
[17] = molecular target: 5-hydroxytryptamine receptor 2B (Homo sapiens) (UniProt P41595); experiment: Inhibition of recombinant human full length 5HT2B expressed in CHO-K1 cells at 100 uM incubated for 30 mins by TR-FRET assay relative to control; format: cell-based; method in brief: as §1
[18] = test system: Staphylococcus aureus; experiment: Antibacterial activity against Staphylococcus aureus 3527 assessed as reduction in bacterial growth by CLSI based broth microdilution method; format: functional
Method in brief: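 Host is a multidrug-resistant MRSA clinical isolate (formerly 1095), the parent of an isogenic D83N gyrase mutant. MIC was read by CLSI broth microdilution and reported in µg/mL.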

[19] = Cytotoxicity against human HepaRG assessed as reduction in cell viability at 0.01 uM incubated for 24 hrs by Cell-Titer Glo assay; format: cell-based; settings: HepaRG cells, read-out: INH
Method in brief: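 ATP-based viability read-out in HepaRG cells over a five-point concentration series (0.01, 0.1, 1, 10, 100 µM). Results are given as % cytotoxicity at each concentration.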

[20] = molecular target: T2, Nav1.5 (late current); experiment: Inhibition of recombinant human Nav1.5 late expressed in human HEK293 cells at 30 uM in presence of ATXII by automated Qpatch clamp assay relative to control; format: ADME, cell-based; settings: HEK293 cells expressing recombinant human Nav1.5; method in brief: as §2
[21] = molecular target: CYP1A2 (Homo sapiens, UniProt P05177); experiment: Inhibition of human liver microsome CYP1A2 at 10 uM in presence of NADPH incubated for 10 to 30 mins by LC-MS-MS analysis; format: ADME; settings: human liver microsomes, time 10-30 min
[22] = test system: Enterococcus faecalis; experiment: Antibacterial activity against Enterococcus faecalis ATCC 29212 assessed as reduction in bacterial growth by CLSI based broth microdilution method; format: functional
[23] = Inhibition of Staphylococcus aureus DNA gyrase using relaxed pBR322 DNA as substrate incubated for 30 mins by agarose gel electrophoresis method
[24] = test system: Streptococcus pyogenes; experiment: Antibacterial activity against Streptococcus pyogenes LSI-1235 assessed as reduction in bacterial growth by CLSI based broth microdilution method; format: functional

T1 sequence (P08684 whole entry): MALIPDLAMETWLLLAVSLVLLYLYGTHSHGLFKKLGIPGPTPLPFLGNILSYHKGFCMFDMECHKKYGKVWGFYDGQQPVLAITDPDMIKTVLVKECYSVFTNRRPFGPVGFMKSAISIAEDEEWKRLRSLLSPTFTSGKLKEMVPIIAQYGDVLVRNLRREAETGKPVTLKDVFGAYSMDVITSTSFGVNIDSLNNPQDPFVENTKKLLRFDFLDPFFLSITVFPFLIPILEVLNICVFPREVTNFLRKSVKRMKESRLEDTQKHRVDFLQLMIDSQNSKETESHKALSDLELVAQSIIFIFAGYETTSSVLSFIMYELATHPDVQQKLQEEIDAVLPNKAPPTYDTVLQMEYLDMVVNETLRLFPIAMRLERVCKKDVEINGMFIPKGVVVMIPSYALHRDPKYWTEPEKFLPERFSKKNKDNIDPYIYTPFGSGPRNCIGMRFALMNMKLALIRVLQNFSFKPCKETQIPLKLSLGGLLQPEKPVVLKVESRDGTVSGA
T2 sequence (Q14524 whole entry): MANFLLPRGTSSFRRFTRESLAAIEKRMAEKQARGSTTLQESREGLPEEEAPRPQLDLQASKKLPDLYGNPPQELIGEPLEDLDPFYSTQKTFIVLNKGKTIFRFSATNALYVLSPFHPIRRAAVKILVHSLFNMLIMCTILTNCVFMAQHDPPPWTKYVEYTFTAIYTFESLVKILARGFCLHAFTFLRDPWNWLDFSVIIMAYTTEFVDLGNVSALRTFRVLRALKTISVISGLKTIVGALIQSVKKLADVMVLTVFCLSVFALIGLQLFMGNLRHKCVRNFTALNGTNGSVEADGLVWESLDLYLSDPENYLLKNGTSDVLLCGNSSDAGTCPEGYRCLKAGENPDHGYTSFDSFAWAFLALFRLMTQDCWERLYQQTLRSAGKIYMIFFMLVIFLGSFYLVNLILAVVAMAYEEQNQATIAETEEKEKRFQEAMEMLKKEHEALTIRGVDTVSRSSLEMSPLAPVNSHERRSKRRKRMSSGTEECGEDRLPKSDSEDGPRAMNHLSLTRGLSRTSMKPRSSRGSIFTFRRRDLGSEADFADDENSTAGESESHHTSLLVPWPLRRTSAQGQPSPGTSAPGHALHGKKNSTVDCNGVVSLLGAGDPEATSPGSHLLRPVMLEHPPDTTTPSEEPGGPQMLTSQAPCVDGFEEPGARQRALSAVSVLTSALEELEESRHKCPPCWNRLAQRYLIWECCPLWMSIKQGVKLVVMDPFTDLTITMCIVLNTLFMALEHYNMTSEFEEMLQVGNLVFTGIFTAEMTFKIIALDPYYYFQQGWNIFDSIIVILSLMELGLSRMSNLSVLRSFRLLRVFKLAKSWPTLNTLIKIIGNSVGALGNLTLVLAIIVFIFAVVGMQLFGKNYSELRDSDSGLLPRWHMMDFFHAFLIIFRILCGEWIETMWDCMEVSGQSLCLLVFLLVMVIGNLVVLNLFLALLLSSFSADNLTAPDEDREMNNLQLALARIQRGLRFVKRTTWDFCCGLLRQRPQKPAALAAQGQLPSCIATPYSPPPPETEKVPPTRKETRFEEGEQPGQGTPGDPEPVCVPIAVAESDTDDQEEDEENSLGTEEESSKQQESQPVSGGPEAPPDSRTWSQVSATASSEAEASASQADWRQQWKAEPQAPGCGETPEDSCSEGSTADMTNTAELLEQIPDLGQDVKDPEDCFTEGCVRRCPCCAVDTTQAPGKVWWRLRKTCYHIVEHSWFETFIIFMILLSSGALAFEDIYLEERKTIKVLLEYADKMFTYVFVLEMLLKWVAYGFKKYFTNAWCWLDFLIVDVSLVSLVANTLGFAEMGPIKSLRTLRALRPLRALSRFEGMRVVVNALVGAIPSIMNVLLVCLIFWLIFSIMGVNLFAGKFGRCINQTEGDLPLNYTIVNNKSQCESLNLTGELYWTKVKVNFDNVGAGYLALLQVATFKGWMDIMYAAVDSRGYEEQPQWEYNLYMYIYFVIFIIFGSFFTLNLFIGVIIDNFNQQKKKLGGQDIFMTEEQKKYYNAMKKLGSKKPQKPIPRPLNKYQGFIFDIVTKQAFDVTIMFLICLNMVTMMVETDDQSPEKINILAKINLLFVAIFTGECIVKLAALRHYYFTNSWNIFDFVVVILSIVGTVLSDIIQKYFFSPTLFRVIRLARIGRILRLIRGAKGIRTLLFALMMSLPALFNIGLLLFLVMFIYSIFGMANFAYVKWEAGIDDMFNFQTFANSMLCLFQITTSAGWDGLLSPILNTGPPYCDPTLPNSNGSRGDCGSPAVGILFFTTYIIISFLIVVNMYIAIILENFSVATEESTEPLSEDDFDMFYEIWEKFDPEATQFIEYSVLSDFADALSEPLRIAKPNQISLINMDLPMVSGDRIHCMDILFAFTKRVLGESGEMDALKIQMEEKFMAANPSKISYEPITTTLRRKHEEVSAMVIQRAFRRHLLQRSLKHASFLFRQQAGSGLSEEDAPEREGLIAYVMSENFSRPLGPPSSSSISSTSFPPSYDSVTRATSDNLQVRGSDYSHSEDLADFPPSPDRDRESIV
Chain of CYP2B6 (P20813 whole entry): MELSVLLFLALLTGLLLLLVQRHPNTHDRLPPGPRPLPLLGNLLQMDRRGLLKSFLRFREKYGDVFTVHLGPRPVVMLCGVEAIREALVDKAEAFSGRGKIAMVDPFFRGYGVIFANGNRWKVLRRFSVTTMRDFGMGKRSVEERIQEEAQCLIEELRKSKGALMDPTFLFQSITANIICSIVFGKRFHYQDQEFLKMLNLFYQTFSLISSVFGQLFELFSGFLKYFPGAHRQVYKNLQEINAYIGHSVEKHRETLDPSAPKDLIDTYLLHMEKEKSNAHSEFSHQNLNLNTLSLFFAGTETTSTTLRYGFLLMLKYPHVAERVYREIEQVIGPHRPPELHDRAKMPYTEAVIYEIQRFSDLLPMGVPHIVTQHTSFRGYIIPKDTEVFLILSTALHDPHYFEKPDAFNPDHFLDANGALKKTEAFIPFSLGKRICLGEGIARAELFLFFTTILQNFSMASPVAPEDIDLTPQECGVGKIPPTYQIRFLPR
Chain of 5-hydroxytryptamine receptor 2B (Homo sapiens) (P41595 whole entry): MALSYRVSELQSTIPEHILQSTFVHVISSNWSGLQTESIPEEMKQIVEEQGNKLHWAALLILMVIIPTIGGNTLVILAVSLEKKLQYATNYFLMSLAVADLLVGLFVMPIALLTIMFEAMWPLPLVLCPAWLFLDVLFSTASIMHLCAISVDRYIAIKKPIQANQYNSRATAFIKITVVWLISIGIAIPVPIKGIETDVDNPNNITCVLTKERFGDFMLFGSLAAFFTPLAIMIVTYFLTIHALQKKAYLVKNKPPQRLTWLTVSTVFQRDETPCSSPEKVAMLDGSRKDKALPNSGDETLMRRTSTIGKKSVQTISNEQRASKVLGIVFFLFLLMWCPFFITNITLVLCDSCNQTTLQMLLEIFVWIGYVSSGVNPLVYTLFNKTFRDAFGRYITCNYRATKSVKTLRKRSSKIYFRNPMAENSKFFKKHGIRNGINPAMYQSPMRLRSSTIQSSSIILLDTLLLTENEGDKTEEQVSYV
Chain of CYP1A2 (P05177 whole entry): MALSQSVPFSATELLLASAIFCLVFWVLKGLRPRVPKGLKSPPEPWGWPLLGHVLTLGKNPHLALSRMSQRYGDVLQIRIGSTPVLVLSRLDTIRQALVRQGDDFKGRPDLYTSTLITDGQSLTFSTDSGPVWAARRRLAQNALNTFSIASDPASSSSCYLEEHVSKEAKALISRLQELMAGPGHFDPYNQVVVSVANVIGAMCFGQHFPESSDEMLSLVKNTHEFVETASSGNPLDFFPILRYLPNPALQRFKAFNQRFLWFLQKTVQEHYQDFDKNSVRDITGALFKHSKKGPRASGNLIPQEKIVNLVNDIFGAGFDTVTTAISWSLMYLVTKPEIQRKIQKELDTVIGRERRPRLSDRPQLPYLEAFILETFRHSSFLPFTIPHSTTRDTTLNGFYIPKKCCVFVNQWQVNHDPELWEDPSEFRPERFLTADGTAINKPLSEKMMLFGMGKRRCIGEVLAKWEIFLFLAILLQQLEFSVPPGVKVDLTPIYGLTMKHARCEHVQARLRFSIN
Chain of Sodium-dependent dopamine transporter (Homo sapiens) (Q01959 whole entry): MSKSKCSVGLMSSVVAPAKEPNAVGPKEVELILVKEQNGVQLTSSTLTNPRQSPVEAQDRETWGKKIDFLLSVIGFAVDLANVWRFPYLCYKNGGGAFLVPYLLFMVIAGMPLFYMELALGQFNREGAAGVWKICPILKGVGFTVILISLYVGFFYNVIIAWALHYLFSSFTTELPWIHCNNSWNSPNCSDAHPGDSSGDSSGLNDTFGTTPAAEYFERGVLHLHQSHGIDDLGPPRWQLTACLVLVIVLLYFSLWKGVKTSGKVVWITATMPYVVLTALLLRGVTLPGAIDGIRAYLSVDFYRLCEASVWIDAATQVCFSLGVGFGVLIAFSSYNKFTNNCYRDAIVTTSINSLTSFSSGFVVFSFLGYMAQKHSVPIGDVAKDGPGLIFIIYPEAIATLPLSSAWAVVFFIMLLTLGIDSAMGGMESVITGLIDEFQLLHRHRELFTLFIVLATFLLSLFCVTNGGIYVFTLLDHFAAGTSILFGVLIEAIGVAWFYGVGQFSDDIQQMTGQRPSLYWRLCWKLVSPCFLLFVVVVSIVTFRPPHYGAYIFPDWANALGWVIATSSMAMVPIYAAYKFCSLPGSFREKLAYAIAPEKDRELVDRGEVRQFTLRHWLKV

Work on `COc1ccc2ncc(F)c(CC[C@@]3(O)CO[C@@H]4[C@@H](NCc5cc6c(cn5)OCCO6)CO[C@@H]43)c2n1` yielded an inhibition [1] of 96%, a residual activity at 3 µM [2] of 60.4% and a Ratio [3] of 16. The inhibition at 3 µM [4] was 4.3%, the inhibition at 10 µM [5] was < 50% and the MIC [6] was 2 µg/mL (≈ 4.01 µM). For the same compound, the inhibition [7] was 68%, the Papp A→B at 10 µM [8] was 10.8 ×10⁻⁶ cm/s and the Papp B→A at 10 µM [9] was 85.3 ×10⁻⁶ cm/s. It also gave a residual activity at 10 µM [10] of 49.5%, a solubility at […], 100 µM [11] of 76.2 µM (≈ 38 µg/mL) and an MIC [12] of 2 µg/mL (≈ 4.01 µM). The residual activity at 0.1 µM [13] was 97%, the MIC [14] was ≤ 0.12 µg/mL and the inhibition at 10 µM [15] was < 50%. For the same compound, the inhibition at 10 µM [16] was < 50%, the inhibition [17] was 95% and the MIC [18] was 2 µg/mL (≈ 4.01 µM). For the same compound, the cytotoxicity at 24 h, 0.01 µM [19] was 6%, the inhibition at 30 µM [20] was 19.1% and the inhibition at 10 µM [21] was < 50%. For the same compound, the MIC [22] was 2 µg/mL (≈ 4.01 µM), the IC50 [23] was 530 nM and the MIC [24] was ≤ 0.12 µg/mL.
